Measurements published in ChEMBL document CHEMBL1151448, “Comparative antianaerobic activities of doripenem determined by MIC and time-kill analysis” (2008).
Values after ≈ are worked out from the molar mass of the structure shown.

Legend:
Format in all cases: functional
[1] = test system: Bacteroides thetaiotaomicron; assay: Antimicrobial activity against beta lactamase-positive Bacteroides thetaiotaomicron isolated from intra-abdominal infection and pelvic inflammatory disease patients after 48 hrs by agar dilution method
Procedure, shortened: (§1)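 CLSI agar dilution on brucella blood agar supplemented with laked sheep blood, hemin and vitamin K. Inocula of about 1 × 10^5 CFU/spot were applied by Steers replicator, and plates were incubated 48 h at 35°C in an anaerobic glove box. MIC was the concentration giving marked growth reduction versus the anaerobic control plate. QC strains were included each run, and β-lactamase was detected by Cefinase disk.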

[2] = test system: Paeniclostridium sordellii; assay: Antimicrobial activity against Clostridium sordellii isolated from intra-abdominal infection and pelvic inflammatory disease patients after 48 hrs by agar dilution method; settings: Paraclostridium sordellii; procedure, shortened: as §1
[3] = test system: Porphyromonas asaccharolytica; assay: Antimicrobial activity against Porphyromonas asaccharolyticus isolated from intra-abdominal infection and pelvic inflammatory disease patients after 48 hrs by agar dilution method; procedure, shortened: as §1
[4] = test system: Prevotella melaninogenica; assay: Antimicrobial activity against beta lactamase-positive Prevotella melaninogenica isolated from intra-abdominal infection and pelvic inflammatory disease patients after 48 hrs by agar dilution method; procedure, shortened: as §1
[5] = test system: Enterocloster clostridioformis; assay: Antimicrobial activity against Clostridium clostridioforme isolated from intra-abdominal infection and pelvic inflammatory disease patients after 48 hrs by agar dilution method; procedure, shortened: as §1
[6] = test system: Bacteroides fragilis; assay: Antimicrobial activity against beta lactamase-positive Bacteroides fragilis isolated from intra-abdominal infection and pelvic inflammatory disease patients after 48 hrs by agar dilution method; procedure, shortened: as §1
[7] = test system: Prevotella nigrescens; assay: Antimicrobial activity against beta lactamase-positive Prevotella nigrescens isolated from intra-abdominal infection and pelvic inflammatory disease patients after 48 hrs by agar dilution method; procedure, shortened: as §1
[8] = test system: Finegoldia magna; assay: Antimicrobial activity against Finegoldia magna isolated from intra-abdominal infection and pelvic inflammatory disease patients after 48 hrs by agar dilution method; procedure, shortened: as §1
[9] = test system: Prevotella corporis; assay: Antimicrobial activity against beta lactamase-positive Prevotella corporis isolated from intra-abdominal infection and pelvic inflammatory disease patients after 48 hrs by agar dilution method; procedure, shortened: as §1
[10] = test system: Anaerococcus prevotii; assay: Antimicrobial activity against Anaerococcus prevotii isolated from intra-abdominal infection and pelvic inflammatory disease patients after 48 hrs by agar dilution method; procedure, shortened: as §1
[11] = test system: Parabacteroides distasonis; assay: Antimicrobial activity against beta lactamase-positive Bacteroides distasonis isolated from intra-abdominal infection and pelvic inflammatory disease patients after 48 hrs by agar dilution method; procedure, shortened: as §1
[12] = test system: Prevotella bivia; assay: Antimicrobial activity against beta lactamase-positive Prevotella bivia isolated from intra-abdominal infection and pelvic inflammatory disease patients after 48 hrs by agar dilution method; procedure, shortened: as §1
[13] = test system: Clostridium perfringens; assay: Antimicrobial activity against Clostridium perfringens isolated from intra-abdominal infection and pelvic inflammatory disease patients after 48 hrs by agar dilution method
Procedure, shortened: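 CLSI agar dilution on brucella blood agar supplemented with laked sheep blood, hemin and vitamin K. Inoculum about 1 × 10^5 CFU/spot, applied by Steers replicator. Plates incubated 48 h at 35°C in an anaerobic glove box. MIC is the concentration giving marked growth reduction versus the anaerobic control plate. Standard QC strains included in each run.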

[14] = test system: Clostridioides difficile; assay: Antimicrobial activity against Clostridium difficile isolated from intra-abdominal infection and pelvic inflammatory disease patients after 48 hrs by time kill analysis
Procedure, shortened: (§2)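 Macrodilution in prereduced brucella broth with 5% laked horse blood cells, 5 μg/ml hemin and 1 μg/ml vitamin K1. Final inoculum 10^6 to 10^7 CFU/ml, prepared inside the anaerobe chamber. Vials incubated 48 h at 35°C in a shaking water bath. MIC read by inspecting the time-kill tubes, alongside an antibiotic-free growth control.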

[15] = test system: Prevotella intermedia; assay: Antimicrobial activity against beta lactamase-positive Prevotella intermedia isolated from intra-abdominal infection and pelvic inflammatory disease patients after 48 hrs by agar dilution method; procedure, shortened: as §1
[16] = test system: Clostridium paraputrificum; assay: Antimicrobial activity against Clostridium paraputrificum isolated from intra-abdominal infection and pelvic inflammatory disease patients after 48 hrs by agar dilution method; procedure, shortened: as §1
[17] = test system: [Clostridium] innocuum; assay: Antimicrobial activity against Clostridium innocuum isolated from intra-abdominal infection and pelvic inflammatory disease patients after 48 hrs by agar dilution method; procedure, shortened: as §1
[18] = test system: Finegoldia magna; assay: Antimicrobial activity against beta lactamase-positive Finegoldia magna isolated from intra-abdominal infection and pelvic inflammatory disease patients after 48 hrs by time kill analysis
Procedure, shortened: (§3)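 The MIC was read by inspecting macrodilution time-kill tubes. Vials held prereduced brucella broth with 5% laked horse blood cells, hemin 5 μg/ml and vitamin K1 1 μg/ml. Final inoculum was 10^6–10^7 CFU/ml, prepared inside the anaerobe chamber. Vials were incubated 48 h at 35°C in a shaking water bath.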

[19] = test system: Fusobacterium mortiferum; assay: Antimicrobial activity against beta lactamase-positive Fusobacterium mortiferum isolated from intra-abdominal infection and pelvic inflammatory disease patients after 48 hrs by agar dilution method; procedure, shortened: as §1
[20] = test system: Prevotella disiens; assay: Antimicrobial activity against beta lactamase-positive Prevotella disiens isolated from intra-abdominal infection and pelvic inflammatory disease patients after 48 hrs by agar dilution method; procedure, shortened: as §1
[21] = test system: Anaerococcus tetradius; assay: Antimicrobial activity against Anaerococcus tetradius isolated from intra-abdominal infection and pelvic inflammatory disease patients after 48 hrs by agar dilution method; procedure, shortened: as §1
[22] = test system: Peptoniphilus asaccharolyticus; assay: Antimicrobial activity against Peptoniphilus asaccharolyticus isolated from intra-abdominal infection and pelvic inflammatory disease patients after 48 hrs by agar dilution method; procedure, shortened: as §1
[23] = test system: Clostridium perfringens; assay: Antimicrobial activity against Clostridium perfringens isolated from intra-abdominal infection and pelvic inflammatory disease patients after 48 hrs by time kill analysis; procedure, shortened: as §2
[24] = test system: Porphyromonas levii; assay: Antimicrobial activity against Porphyromonas levii isolated from intra-abdominal infection and pelvic inflammatory disease patients after 48 hrs by agar dilution method; procedure, shortened: as §1
[25] = test system: Fusobacterium varium; assay: Antimicrobial activity against Fusobacterium varium isolated from intra-abdominal infection and pelvic inflammatory disease patients after 48 hrs by agar dilution method; procedure, shortened: as §1
[26] = test system: Prevotella buccae; assay: Antimicrobial activity against beta lactamase-positive Prevotella buccae isolated from intra-abdominal infection and pelvic inflammatory disease patients after 48 hrs by agar dilution method; settings: Segatella buccae; procedure, shortened: as §1
[27] = test system: Peptostreptococcus anaerobius; assay: Antimicrobial activity against Peptostreptococcus anaerobius isolated from intra-abdominal infection and pelvic inflammatory disease patients after 48 hrs by agar dilution method; procedure, shortened: as §1
[28] = test system: Thomasclavelia ramosa; assay: Antimicrobial activity against Clostridium ramosum isolated from intra-abdominal infection and pelvic inflammatory disease patients after 48 hrs by agar dilution method; procedure, shortened: as §1
[29] = test system: Bacteroides ovatus; assay: Antimicrobial activity against beta lactamase-positive Bacteroides ovatus isolated from intra-abdominal infection and pelvic inflammatory disease patients after 48 hrs by agar dilution method; procedure, shortened: as §1
[30] = test system: Fusobacterium necrophorum; assay: Antimicrobial activity against Fusobacterium necrophorum isolated from intra-abdominal infection and pelvic inflammatory disease patients after 48 hrs by agar dilution method; procedure, shortened: as §1
[31] = test system: Fusobacterium nucleatum; assay: Antimicrobial activity against beta lactamase-positive Fusobacterium nucleatum isolated from intra-abdominal infection and pelvic inflammatory disease patients after 48 hrs by agar dilution method; procedure, shortened: as §1
[32] = test system: Parvimonas micra; assay: Antimicrobial activity against Micromonas micros isolated from intra-abdominal infection and pelvic inflammatory disease patients after 48 hrs by agar dilution method; procedure, shortened: as §1
[33] = test system: Phocaeicola vulgatus; assay: Antimicrobial activity against beta lactamase-positive Bacteroides vulgatus isolated from intra-abdominal infection and pelvic inflammatory disease patients after 48 hrs by agar dilution method; procedure, shortened: as §1
[34] = test system: Bacteroides fragilis; assay: Antimicrobial activity against beta lactamase-positive Bacteroides fragilis isolated from intra-abdominal infection and pelvic inflammatory disease patients after 48 hrs by time kill analysis; procedure, shortened: as §3
[35] = test system: Prevotella denticola; assay: Antimicrobial activity against beta lactamase-positive Prevotella denticola isolated from intra-abdominal infection and pelvic inflammatory disease patients after 48 hrs by agar dilution method; procedure, shortened: as §1
[36] = test system: Clostridioides difficile; assay: Antimicrobial activity against Clostridium difficile isolated from intra-abdominal infection and pelvic inflammatory disease patients after 48 hrs by agar dilution method; procedure, shortened: as §1
[37] = test system: Prevotella intermedia; assay: Antimicrobial activity against beta lactamase-positive Prevotella intermedia isolated from intra-abdominal infection and pelvic inflammatory disease patients after 48 hrs by time kill analysis; procedure, shortened: as §3
[38] = test system: Paraclostridium bifermentans; assay: Antimicrobial activity against Clostridium bifermentans isolated from intra-abdominal infection and pelvic inflammatory disease patients after 48 hrs by agar dilution method; procedure, shortened: as §1
[39] = test system: Porphyromonas gingivalis; assay: Antimicrobial activity against Porphyromonas gingivalis isolated from intra-abdominal infection and pelvic inflammatory disease patients after 48 hrs by agar dilution method; procedure, shortened: as §1
[40] = test system: Clostridium cadaveris; assay: Antimicrobial activity against Clostridium cadaveris isolated from intra-abdominal infection and pelvic inflammatory disease patients after 48 hrs by agar dilution method; procedure, shortened: as §1

CCC[C@@H]1C[C@@H](C(=O)N[C@@H]([C@H]2O[C@H](SC)[C@H](O)[C@@H](O)[C@H]2O)[C@H](C)Cl)N(C)C1 [CLINDAMYCIN]
MIC50 [1]: 4 µg/mL (≈ 9.41 µM)
MIC90 [1]: 8 µg/mL (≈ 18.8 µM)
MIC [2]: 1 µg/mL (≈ 2.35 µM)
MIC [3]: ≤ 0.016 µg/mL
MIC50 [4]: 0.03 µg/mL (≈ 0.0706 µM)
MIC90 [4]: ≤ 0.016 µg/mL
MIC [5]: 0.06 µg/mL (≈ 0.141 µM)
MIC50 [6]: 1 µg/mL (≈ 2.35 µM)
MIC90 [6]: 4 µg/mL (≈ 9.41 µM)
MIC50 [7]: ≤ 0.016 µg/mL
MIC90 [7]: ≤ 0.016 µg/mL
MIC50 [8]: 2 µg/mL (≈ 4.71 µM)
MIC90 [8]: > 16 µg/mL
MIC [9]: ≤ 0.016 µg/mL
MIC50 [9]: ≤ 0.016 µg/mL
MIC90 [9]: 0.03 µg/mL (≈ 0.0706 µM)
MIC [10]: 0.125 µg/mL (≈ 0.294 µM)
MIC50 [11]: 4 µg/mL (≈ 9.41 µM)
MIC90 [11]: > 16 µg/mL
MIC50 [12]: 0.03 µg/mL (≈ 0.0706 µM)
MIC90 [12]: > 16 µg/mL
MIC50 [13]: 1 µg/mL (≈ 2.35 µM)
MIC90 [13]: 2 µg/mL (≈ 4.71 µM)
MIC [14]: 8 µg/mL (≈ 18.8 µM)
MIC50 [15]: ≤ 0.016 µg/mL
MIC90 [15]: 0.03 µg/mL (≈ 0.0706 µM)
MIC [16]: 8 µg/mL (≈ 18.8 µM)
MIC50 [17]: 1 µg/mL (≈ 2.35 µM)
MIC [18]: 0.25 µg/mL (≈ 0.588 µM)
MIC [19]: 0.06 µg/mL (≈ 0.141 µM)
MIC50 [19]: 0.06 µg/mL (≈ 0.141 µM)
MIC90 [19]: 0.25 µg/mL (≈ 0.588 µM)
MIC50 [20]: ≤ 0.016 µg/mL
MIC90 [20]: 0.03 µg/mL (≈ 0.0706 µM)
MIC [21]: 0.5 µg/mL (≈ 1.18 µM)
MIC50 [21]: 0.5 µg/mL (≈ 1.18 µM)
MIC50 [22]: 0.06 µg/mL (≈ 0.141 µM)
MIC90 [22]: > 16 µg/mL
MIC [23]: 0.125 µg/mL (≈ 0.294 µM)
MIC [24]: ≤ 0.016 µg/mL
MIC50 [25]: 4 µg/mL (≈ 9.41 µM)
MIC90 [25]: 16 µg/mL (≈ 37.6 µM)
MIC [26]: ≤ 0.016 µg/mL
MIC50 [26]: ≤ 0.016 µg/mL
MIC90 [26]: 0.03 µg/mL (≈ 0.0706 µM)
MIC [27]: 0.03 µg/mL (≈ 0.0706 µM)
MIC50 [27]: 0.03 µg/mL (≈ 0.0706 µM)
MIC90 [27]: 0.25 µg/mL (≈ 0.588 µM)
MIC50 [28]: 4 µg/mL (≈ 9.41 µM)
MIC50 [29]: 2 µg/mL (≈ 4.71 µM)
MIC90 [29]: > 16 µg/mL
MIC50 [30]: 0.06 µg/mL (≈ 0.141 µM)
MIC90 [30]: 0.25 µg/mL (≈ 0.588 µM)
MIC90 [31]: 0.125 µg/mL (≈ 0.294 µM)
MIC50 [32]: 0.25 µg/mL (≈ 0.588 µM)
MIC90 [32]: 0.5 µg/mL (≈ 1.18 µM)
MIC50 [33]: 0.03 µg/mL (≈ 0.0706 µM)
MIC90 [33]: 0.5 µg/mL (≈ 1.18 µM)
MIC [34]: 0.5 µg/mL (≈ 1.18 µM)
MIC50 [35]: 0.03 µg/mL (≈ 0.0706 µM)
MIC90 [35]: 0.03 µg/mL (≈ 0.0706 µM)
MIC50 [36]: 8 µg/mL (≈ 18.8 µM)
MIC90 [36]: > 16 µg/mL
MIC [37]: 0.016 µg/mL (≈ 0.0376 µM)
MIC [38]: 0.06 µg/mL (≈ 0.141 µM)
MIC [39]: ≤ 0.016 µg/mL
MIC [40]: 0.03 µg/mL (≈ 0.0706 µM)
